Blank lines part the entries; values can stand above or below the molecule they belong to.
Tests used:
[1] = species: Rattus norvegicus; assay: Effect on insulin secretion from rat pancreatic islets at 50 uM concentration (n=13); type: functional
How it was run: (§1)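 Islets isolated by collagenase from fed Wistar rats (180-220 g); groups of 10 preincubated 30 min, 37 °C, in bicarbonate salt medium with 2.8 mM glucose, 0.5% dialyzed albumin, O2/CO2 95:5. Then incubated 90 min, 37 °C, with 16.7 mM glucose plus drug. Insulin measured by radioimmunoassay against rat insulin standard; expressed as % of drug-free 16.7 mM glucose control; mean ± SEM (n).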

[2] = species: Rattus norvegicus; assay: Concentration required for relaxation of the 30 mM KCl-induced contraction of rat aortic rings (n=4); type: functional; conditions: Aorta, read-out: ED50 (the source's name)
How it was run: (§2)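 Endothelium-denuded transverse aortic rings (3-4 mm) from fed Wistar rats (180-200 g); isometric tension by force transducer. After 60 min equilibration, contracted with 30 mM KCl; at stable tension, drug added cumulatively until maximal relaxation or up to 0.3 mM. Relaxation expressed as % of KCl contraction; ED50 (50% inhibition of KCl plateau) from dose curves; mean ± SEM (n).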

[3] = species: Rattus norvegicus; assay: Effect on insulin secretion from rat pancreatic islets at 10 uM concentration (n=16); type: functional; how it was run: as §1
[4] = species: Rattus norvegicus; assay: Effect on insulin secretion from rat pancreatic islets at 10 uM concentration (n=14); type: functional; how it was run: as §1
[5] = species: Rattus norvegicus; assay: Concentration required for 50% inhibition of insulin release in rat pancreatic B-cells; type: functional, cell-based
[6] = Ionization constant was determined; type: physicochemical
How it was run: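 Ionization constant found by UV spectroscopy in aqueous buffers spanning pH 5 to 12; pKa calculated with the Debye-Hückel equation at the absorbance maximum of the basic form.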

[7] = species: Rattus norvegicus; assay: Effect on insulin secretion from rat pancreatic islets at 1 uM concentration (n=15); type: functional; how it was run: as §1
[8] = species: Rattus norvegicus; assay: Concentration giving 50% relaxation of the 30 mM KCl-induced contraction of rat aortic rings (n=3); type: functional; conditions: Aorta, read-out: ED50 (the source's name); how it was run: as §2
[9] = species: Rattus norvegicus; assay: ED50/IC50 ratio was determined; type: functional
[10] = species: Rattus norvegicus; assay: Effect on insulin secretion from rat pancreatic islets at 50 uM concentration (n=18); type: functional; how it was run: as §1
[11] = species: Rattus norvegicus; assay: Concentration giving 50% relaxation of the 30 mM KCl-induced contraction of rat aortic rings (n=8); type: functional, Aorta; conditions: Rattus norvegicus, Aorta; read-out: ED50 (the source's name); how it was run: as §2
[12] = species: Rattus norvegicus; assay: Effect on insulin secretion from rat pancreatic islets at 10 uM concentration (n=22); type: functional; how it was run: as §1
[13] = species: Rattus norvegicus; assay: Effect on insulin secretion from rat pancreatic islets at 50 uM concentration (n=20); type: functional; how it was run: as §1
[14] = species: Rattus norvegicus; assay: Effect on insulin secretion from rat pancreatic islets at 10 uM concentration (n=32); type: functional
[15] = species: Rattus norvegicus; assay: Effect on insulin secretion from rat pancreatic islets at 50 uM concentration (n=35); type: functional
[16] = species: Rattus norvegicus; assay: Effect on insulin secretion from rat pancreatic islets at 1 uM concentration (n=31); type: functional
[17] = species: Rattus norvegicus; assay: Concentration giving 50% relaxation of the 30 mM KCl-induced contraction of rat aortic rings (n=6); type: functional; conditions: Aorta, read-out: ED50 (the source's name); how it was run: as §2
[18] = species: Rattus norvegicus; assay: Effect on insulin secretion from rat pancreatic islets at 10 uM concentration (n=15); type: functional; how it was run: as §1
[19] = species: Rattus norvegicus; assay: Effect on insulin secretion from rat pancreatic islets at 50 uM concentration (n=16); type: functional; how it was run: as §1
[20] = species: Rattus norvegicus; assay: Effect on insulin secretion from rat pancreatic islets at 10 uM concentration (n=13); type: functional; how it was run: as §1
[21] = species: Rattus norvegicus; assay: Effect on insulin secretion from rat pancreatic islets at 1 uM concentration (n=14); type: functional; how it was run: as §1
[22] = species: Rattus norvegicus; assay: Effect on insulin secretion from rat pancreatic islets at 50 uM concentration (n=9); type: functional; how it was run: as §1
[23] = species: Rattus norvegicus; assay: Effect on insulin secretion from rat pancreatic islets at 1 uM concentration (n=16); type: functional; how it was run: as §1
[24] = species: Rattus norvegicus; assay: Effect on insulin secretion from rat pancreatic islets at 50 uM concentration (n=12); type: functional; how it was run: as §1
[25] = species: Rattus norvegicus; assay: Effect on insulin secretion from rat pancreatic islets at 10 uM concentration (n=23); type: functional; how it was run: as §1
[26] = species: Rattus norvegicus; assay: Effect on insulin secretion from rat pancreatic islets at 50 uM concentration (n=21); type: functional; how it was run: as §1
[27] = species: Rattus norvegicus; assay: Effect on insulin secretion from rat pancreatic islets at 10 uM concentration (n=12); type: functional; how it was run: as §1
[28] = species: Rattus norvegicus; assay: Effect on insulin secretion from rat pancreatic islets at 1 uM concentration (n=23); type: functional; how it was run: as §1
[29] = species: Rattus norvegicus; assay: Concentration required for relaxation of the 30 mM KCl-induced contraction of rat aortic rings; Precipitate; type: functional; conditions: Aorta; how it was run: as §2
[30] = species: Rattus norvegicus; assay: Concentration giving 50% relaxation of the 30 mM KCl-induced contraction of rat aortic rings (n=11); conditions: Aorta, read-out: ED50

SMILES: CCNC1=NS(=O)(=O)c2cc(S(C)(=O)=O)ccc2N1
Residual insulin release [3]: 91.6% | EC50 [2]: > 300 µM

SMILES: Cc1ccc2c(c1)S(=O)(=O)N=C(NC(C)C)N2
Residual insulin release [4]: 8.5% | IC50 [5]: 2 µM | pKa [6]: 10.2 | Residual insulin release [7]: 71.3% | EC50 [8]: 200 µM | Residual insulin release [1]: 3.5% | Ratio [9]: 100

SMILES: COC(=O)c1ccc2c(c1)S(=O)(=O)NC(NC(C)C)=N2
EC50 [11]: > 200 µM | Residual insulin release [12]: 95.7% | Residual insulin release [13]: 94.3%

SMILES: CC(C)NC1=NS(=O)(=O)c2cc(Cl)ccc2N1
Residual insulin release [14]: 4.9% | Residual insulin release [15]: 5.7% | IC50 [5]: 0.7 µM | Residual insulin release [16]: 36.2% | EC50 [17]: 36.3 µM | Ratio [9]: 52

SMILES: CC(C)NC1=NS(=O)(=O)c2cc(C(F)(F)F)ccc2N1
Residual insulin release [20]: 7.4% | IC50 [5]: 1.7 µM | pKa [6]: 8.96 | Residual insulin release [21]: 71.5% | Residual insulin release [1]: 7.1% | EC50 [17]: 13.1 µM | Ratio [9]: 7.7

SMILES: CCCNC1=NS(=O)(=O)c2cc(OC)ccc2N1
Residual insulin release [23]: 101.7% | Residual insulin release [4]: 47.4% | IC50 [5]: 8.9 µM | Residual insulin release [24]: 6.3% | EC50 [2]: > 300 µM | Ratio [9]: >34

SMILES: CC(C)NC1=NS(=O)(=O)c2cc(C(=O)O)ccc2N1
Residual insulin release [25]: 96.6% | Residual insulin release [19]: 98.6% | EC50 [2]: > 300 µM

SMILES: CCNC1=NS(=O)(=O)c2ccccc2N1
Residual insulin release [27]: 25.8% | EC50 [2]: > 300 µM | Residual insulin release [28]: 77.4%

SMILES: CCOc1ccc2c(c1)S(=O)(=O)NC(NC1CCC1)=N2
Residual insulin release [3]: 84.9% | EC50 [2]: > 300 µM

SMILES: CC(C)NC1=NS(=O)(=O)c2ccccc2N1
Residual insulin release [3]: 34.9% | IC50 [5]: 3.8 µM | pKa [6]: 9.98 | Residual insulin release [7]: 73.7% | EC50 [2]: > 300 µM | Ratio [9]: >79

SMILES: CCC(C)NC1=NS(=O)(=O)c2ccccc2N1 (stereo not drawn)
Residual insulin release [3]: 42.7% | Residual insulin release [23]: 90.4% | ED50 [29]: Precipitate

SMILES: CC1=Nc2ccc(Cl)cc2S(=O)(=O)N1 [DIAZOXIDE]
Residual insulin release [3]: 73.9% | EC50 [30]: 22.4 µM | IC50 [5]: 22.6 µM | Residual insulin release [19]: 26.7% | Residual insulin release [7]: 87.5% | Ratio [9]: 1

Further lines, with some results ahead:

EC50 [2]: 13.8 µM
SMILES: O=[N+]([O-])c1ccc2c(c1)S(=O)(=O)NC(NC1CCC1)=N2
Residual insulin release [1]: 59.6%

EC50 [2]: 6.1 µM
SMILES: CCC(C)NC1=NS(=O)(=O)c2cc([N+](=O)[O-])ccc2N1 (stereo not drawn)
Residual insulin release [10]: 63.3%

EC50 [2]: 127 µM
SMILES: CC(C)NC1=NS(=O)(=O)c2cc(S(C)(=O)=O)ccc2N1
Residual insulin release [18]: 90.5%

EC50 [2]: 2.8 µM
SMILES: CC(C)C(C)NC1=NS(=O)(=O)c2cc([N+](=O)[O-])ccc2N1 (stereo not drawn)
Residual insulin release [19]: 90.4%

IC50 [5]: 4 µM | EC50 [2]: 17.5 µM
SMILES: CCC(C)NC1=NS(=O)(=O)c2cc(OC)ccc2N1 (stereo not drawn)
Residual insulin release [22]: 8.5% | Residual insulin release [18]: 23.4% | Residual insulin release [7]: 92.4% | Ratio [9]: 4.4

pKa [6]: 8.56 | EC50 [2]: 42.7 µM
SMILES: CC(C)NC1=NS(=O)(=O)c2cc(C#N)ccc2N1
Residual insulin release [26]: 23.5% | Residual insulin release [18]: 82.2%

EC50 [2]: > 30 µM
SMILES: CCCCCc1ccc2c(c1)S(=O)(=O)NC(NC1CCC1)=N2
Residual insulin release [18]: 95.3%

EC50 [2]: 175 µM
SMILES: CC(C)NC1=NS(=O)(=O)c2cc(C(N)=O)ccc2N1
Residual insulin release [25]: 76.6%

EC50 [2]: 20.1 µM
SMILES: CCCCCc1ccc2c(c1)S(=O)(=O)NC(NC(C)C)=N2
Residual insulin release [3]: 106%

— ChEMBL document CHEMBL1139506, “Effect on K(ATP) channel activation properties and tissue selectivity of the nature of the substituent in the 7- and the 3-position of 4H-1,2,4-benzothiadiazine 1,1-dioxides” (J Med Chem, 2005)
